The results in this text go back to ChEMBL document CHEMBL1932940, “Xanthohumol induces apoptosis in human malignant glioblastoma cells by increasing reactive oxygen species and activating MAPK pathways” (J Nat Prod, 2011).

Experiment [1] has as its system T98G. The experiment is described as follows: Induction of apoptosis in human T98G cells assessed as decrease in mitochondrial depolarization at 20 uM after 24 hrs by […] fluorescence analysis in presence of 5 mM NAC. In kind it is functional, cell-based. The procedure, abridged: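 T98G treated with 20 μM for 4−24 h (NAC 5 mM where stated), then loaded with 5 nM TMRE for 30 min at 37 °C; fluorescence by flow cytometry (FL-2); percentage of cells with depolarized mitochondria reported. Three experiments in triplicate (n = 3 for NAC set).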

In experiment [2] the test system is T98G. The experiment is described as follows: Induction of apoptosis in human T98G cells assessed as increase in subG1 population after 24 to 48 hrs by propidium iodide staining based flow cytometric analysis. Format: functional, cell-based. An outline of the steps: (§1)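 Cells treated 1−50 μM for 24 or 48 h, washed in PBS, resuspended in 0.1% sodium citrate, 0.1% Triton X-100, 50 μg/mL propidium iodide, 30 min at 4 °C in dark. Nuclei analyzed by flow cytometry, DNA on log scale, debris gated out; percent hypodiploid (sub-G1) nuclei reported. Three experiments in triplicate.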

For experiment [3], the system named is T98G. The experiment is described as follows: Induction of apoptosis in human T98G cells assessed as cleavage PARP protein level at 20 uM after 24 hrs by Western blot analysis in presence of 5 mM NAC. In kind it is functional, cell-based. The procedure, abridged:
(§2)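 T98G exposed to 20 μM for various times (0−48 h), NAC 5 mM where stated. Total lysates, or digitonin-permeabilized cytosolic and mitochondrial fractions (10000g, 15 min, 4 °C) for cytochrome c, blotted for caspase-3, caspase-9, PARP (1:1000), Bcl-2 (1:500), cytochrome c; β-actin loading control; ECL detection. Three experiments.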
On the technique in general: A western blot detects proteins with antibodies after separation by electrophoresis.

Experiment [4] has as its system T98G. The experiment is described as follows: Induction of apoptosis in human T98G cells assessed as increase in caspase-9 expression level at 20 uM after 8 hrs by Western blot analysis. Format: functional, cell-based. The procedure, abridged:
as §2

Experiment [5] has as its system T98G. In words: Anticancer activity against human T98G cells assessed as decrease in cell viability at 20 uM after 48 hrs by MTT assay. Format: functional, cell-based. An outline of the steps:
(§3)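 Cells (T98G, U87-MG, NHA; 3 × 10^4 per well) plated, next day exposed to serial dilutions (1−50 μM) for 48 h at 37 °C, 5% CO2. MTT (5 mg/mL) added for 3 h; crystals solubilized in 50% DMF/20% SDS pH 4.5; OD at 620 nm. Viability = % of DMSO (0.1% final) controls. Means ± SEM, three experiments in triplicate.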
(Tetrazolium assays rely on reduction of a dye to a coloured formazan, in cell work by metabolically active cells.)

Experiment [6] concerns T98G. The experiment is described as follows: Induction of apoptosis in human T98G cells assessed as increase in ROS production at 20 uM measured every 5 mins for 5 to 120 mins by DCFH-DA staining-based flow cytometric analysis in presence of 5 mM NAC. In kind it is functional, cell-based. An outline of the steps:
(§4)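 T98G incubated with 20 μM, with or without 5 mM NAC pretreatment, for 5−120 min or 24 h; washed, resuspended at 2 × 10^5 cells/mL in HBSS with 10 μM DCFH-DA, 20 min at 37 °C; DCF fluorescence read by flow cytometry (FL1), also viewed by fluorescence microscopy.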
Background: Flow cytometry measures light scatter and fluorescence of single cells or particles in a stream.

Experiment [7] concerns T98G. In words: Induction of apoptosis in human T98G cells assessed as increase in ROS production at 20 uM after 24 hrs by DCFH-DA staining-based flow cytometric analysis in presence of 5 mM NAC. In kind it is functional, cell-based. The procedure, abridged: as §4
Experiment [8] has as its system T98G. In words: Induction of apoptosis in human T98G cells assessed as increase in ROS production at 20 uM after 48 hrs by DCFH-DA staining-based flow cytometric analysis in presence of 10 uM ascorbic acid. Format: functional, cell-based.
In experiment [9] the test system is T98G. The experiment is described as follows: Induction of cell cycle arrest in human T98G cells assessed as accumulation at S phase at 1 to 20 uM after 48 hrs by flow cytometric analysis. Format: functional, cell-based. The procedure, abridged:
(§5)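 2 × 10^5 cells per dish exposed 48 h (1−20 μM per legend); harvested, fixed in cold 70% ethanol at −20 °C, stained with propidium iodide plus RNase A (100 U/mL) 30 min at room temperature; percentage in G1, S, G2/M by flow cytometry. Three experiments in triplicate.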

In experiment [10] the test system is T98G. In words: Induction of apoptosis in human T98G cells at 20 uM after 48 hrs by flow cytometric analysis pretreated with 20 uM Erk inhibitor PD98059 for 30 mins. Also on record: scale not given: the % may be the effect or the level left. In kind it is functional. The procedure, abridged: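 T98G pretreated with PD98059 (20 μM, 30 min), SB203580 (5 μM, 1 h) or SP600125 (5 μM, 1 h), then exposed to 20 μM for 48 h; hypodiploid nuclei quantified by propidium iodide flow cytometry. Means ± SEM, three experiments in triplicate.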

Experiment [11] concerns the target T1, Mitogen-activated protein kinase; ERK1/ERK2 (Homo sapiens) (UniProt P27361+P28482). The experiment is described as follows: Induction of Erk1/2 phosphorylation in human T98G cells at 20 uM measured every 5 mins for 2 hrs by Western blot analysis. In kind it is cell-based. The procedure, abridged:
(§6)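 T98G exposed to 20 μM for 5−120 min or 24 h, with or without 5 mM NAC. Lysates (Tris/deoxycholate/SDS/IGEPAL with protease and phosphatase inhibitors) immunoblotted with anti-p-ERK, ERK1/2 (1:1000), p-p38, p38; ECL detection; phospho signals normalized to total ERK1/2 or p38. Three experiments.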

Experiment [12] concerns T98G. The experiment is described as follows: Induction of apoptosis in human T98G cells assessed as increase in caspase-3 expression level at 20 uM after 24 hrs by Western blot analysis. Format: functional, cell-based. An outline of the steps: as §2
The test system of another experiment is U-87 MG. In words: Induction of cell cycle arrest in human U87MG cells assessed as accumulation at G0/G1 phase at 1 to 20 uM after 48 hrs by flow cytometric analysis. In kind it is functional, cell-based. The conditions noted are these: U-87MG ATCC. The procedure, abridged: as §5
In experiment [13] the test system is T98G. The experiment is described as follows: Induction of apoptosis in human T98G cells assessed as decrease in Bcl-2 expression at 20 uM after 48 hrs by Western blot analysis in presence of 5 mM NAC. Format: functional, cell-based. The procedure, abridged: as §2
In experiment [14] the test system is T98G. In words: Anticancer activity against human T98G cells assessed as decrease in cell viability after 48 hrs by MTT assay. In kind it is functional, cell-based. An outline of the steps:
as §3

Experiment [15] addresses Mitogen-activated protein kinase 9 (Homo sapiens) (UniProt P45984). The experiment is described as follows: Induction of JNK phosphorylation in human T98G cells at 20 uM after 30 to 60 mins for 2 hrs by Western blot analysis. Format: cell-based.
Experiment [16] has as its system T98G. In words: Induction of cell cycle arrest in human T98G cells assessed as accumulation at G2/M phase at 1 to 20 uM after 48 hrs by flow cytometric analysis. Format: functional, cell-based. The procedure, abridged:
as §5

Experiment [17] deals with T98G. The experiment is described as follows: Induction of apoptosis in human T98G cells assessed as increase in ROS production at 20 uM after 24 hrs by DCFH-DA staining-based flow cytometric analysis. In kind it is functional, cell-based. An outline of the steps: as §4
For experiment [18], the system named is T98G. The experiment is described as follows: Induction of apoptosis in human T98G cells after 48 hrs by propidium iodide staining-based flow cytometric analysis. In kind it is functional, cell-based. An outline of the steps:
as §1

The subject of experiment [19] is T98G. In words: Induction of apoptosis in human T98G cells assessed as increase in cleaved PARP protein level at 20 uM after 24 hrs by Western blot analysis. Format: functional, cell-based. An outline of the steps: as §2
Experiment [20] relates to T98G. In words: Induction of apoptosis in human T98G cells assessed as cell death at 20 uM after 48 hrs by propidium iodide staining based flow cytometric analysis. Format: functional. The procedure, abridged: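 T98G cells grown in DMEM with 10% heat-inactivated FBS and 2 mM L-glutamine at 37 °C, 5% CO2, then exposed 24–48 h (range 1–50 μM). Percent hypodiploid nuclei counted by flow cytometry, debris gated out. Three experiments in triplicate, mean ± SEM.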

Experiment [21] deals with T98G. In words: Induction of apoptosis in human T98G cells assessed as decrease in Bcl-2 expression at 20 uM by Western blot analysis. In kind it is functional, cell-based. As to conditions: TDE = time-dependent effect. An outline of the steps:
as §2

The target of experiment [22] is T1, Mitogen-activated protein kinase; ERK1/ERK2 (Homo sapiens). In words: Induction of Erk1/2 phosphorylation in human T98G cells at 20 uM measured after 24 hrs by Western blot analysis. Format: cell-based. The procedure, abridged: as §6

Active and inactive are the calls of the source. The calls are words filed in the database; no cut-off is given here.

T1 sequence (P27361 whole entry, looked up): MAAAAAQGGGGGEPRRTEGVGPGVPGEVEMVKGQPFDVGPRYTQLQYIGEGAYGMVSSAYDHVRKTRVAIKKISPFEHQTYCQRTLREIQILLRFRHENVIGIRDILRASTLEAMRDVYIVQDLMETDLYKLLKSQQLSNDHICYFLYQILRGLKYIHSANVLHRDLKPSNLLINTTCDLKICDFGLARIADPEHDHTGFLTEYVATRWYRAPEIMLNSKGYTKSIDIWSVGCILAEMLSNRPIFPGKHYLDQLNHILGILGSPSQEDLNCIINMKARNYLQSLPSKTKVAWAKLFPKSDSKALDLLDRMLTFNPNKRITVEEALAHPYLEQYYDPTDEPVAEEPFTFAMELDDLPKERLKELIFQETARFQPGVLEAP
T1 sequence (P28482 whole entry, looked up): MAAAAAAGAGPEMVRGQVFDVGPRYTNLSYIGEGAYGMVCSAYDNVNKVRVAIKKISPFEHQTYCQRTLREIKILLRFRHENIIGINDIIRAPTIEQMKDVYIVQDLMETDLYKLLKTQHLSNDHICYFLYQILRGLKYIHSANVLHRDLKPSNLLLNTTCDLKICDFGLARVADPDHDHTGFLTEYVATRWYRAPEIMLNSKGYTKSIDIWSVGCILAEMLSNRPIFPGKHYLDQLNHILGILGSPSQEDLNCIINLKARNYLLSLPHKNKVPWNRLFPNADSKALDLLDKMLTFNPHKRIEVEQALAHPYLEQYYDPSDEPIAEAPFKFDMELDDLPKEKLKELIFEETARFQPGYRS
Mitogen-activated protein kinase 9 (Homo sapiens), sequence (P45984 whole entry, looked up): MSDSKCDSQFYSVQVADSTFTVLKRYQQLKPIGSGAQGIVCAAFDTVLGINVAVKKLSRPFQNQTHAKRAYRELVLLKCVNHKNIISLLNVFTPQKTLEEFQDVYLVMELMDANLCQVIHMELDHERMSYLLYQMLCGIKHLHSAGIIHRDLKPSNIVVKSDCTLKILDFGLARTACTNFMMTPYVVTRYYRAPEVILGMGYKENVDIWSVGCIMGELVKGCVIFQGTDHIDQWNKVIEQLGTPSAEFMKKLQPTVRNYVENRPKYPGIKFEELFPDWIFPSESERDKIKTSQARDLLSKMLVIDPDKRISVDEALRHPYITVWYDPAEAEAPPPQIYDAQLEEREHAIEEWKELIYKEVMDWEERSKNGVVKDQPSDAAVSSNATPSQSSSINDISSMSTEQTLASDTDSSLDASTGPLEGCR

In the case of `COc1cc(O)c(CC=C(C)C)c(O)c1C(=O)/C=C/c1ccc(O)cc1` [XANTHOHUMOL], the outcome in the experiment with T98G [1], in the experiment with T98G [3], in the experiment on T98G [6], in the experiment with T98G [7], with T98G [8] and with T98G [9] was inactive. Besides, the result (in the experiment on U-87 MG; in the experiment on T98G [13]; in experiment [15]; in the experiment with T98G [16]) was inactive. Besides, the Activity result in the experiment with T98G [2] was “Dose-dependent effect”; in the experiment on T98G [10], 50%; in the experiment with T98G [14], “Dose-dependent effect”; in the experiment with T98G [18], “Dose-dependent effect”; with T98G [20], 40%; with T98G [21] it was “tde”. In addition, the outcome (in the experiment with T98G [4]; with T98G [5]; in experiment [11]; in the experiment with T98G [12]; in the experiment on T98G [17]; with T98G [19]) was Active. In experiment [22], the result was Active.
